From PubChem
A selection: hits, their analogues and other compounds. The true share with any hit is near 1.5%.
NR2E3 ag-1 = activates human photoreceptor nuclear receptor NR2E3; Q9Y5X4; GST-NR2E3/biotin-RetCOR TR-FRET, 1536-well; inhibition of corepressor binding, % at 4.78 µM; 320,000 tested, 0.12% active;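 active = percent inhibition above the cutoff of mean plus 3 SD of all tested compounds, set per screening campaign, cut at about 20% in these data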;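 also: 0% = DMSO wells and 100% = biotin wells as full block of FRET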
Target sequence (Q9Y5X4 whole entry, looked up): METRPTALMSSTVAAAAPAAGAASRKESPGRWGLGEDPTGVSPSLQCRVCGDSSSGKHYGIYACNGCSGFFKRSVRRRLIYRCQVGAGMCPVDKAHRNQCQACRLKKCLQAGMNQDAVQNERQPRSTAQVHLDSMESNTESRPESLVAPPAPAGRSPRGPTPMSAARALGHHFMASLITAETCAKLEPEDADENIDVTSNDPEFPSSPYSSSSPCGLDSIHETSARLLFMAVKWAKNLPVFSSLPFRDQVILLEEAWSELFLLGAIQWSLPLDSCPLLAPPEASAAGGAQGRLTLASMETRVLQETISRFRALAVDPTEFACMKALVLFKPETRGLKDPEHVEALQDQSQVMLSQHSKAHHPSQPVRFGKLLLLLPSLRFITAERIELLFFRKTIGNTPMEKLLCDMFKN
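Material: NR2E3–RetCOR corepressor complex / Incubation: Compound–protein incubation for 5 h at 4 °C / Dosing: compound at 4.8 µM, single dose / Detection: time-resolved FRET / Benchmarks: high control biotin, low control 0.6% DMSO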
PG9 binder = small molecules binding HIV-1 gp120 antibody PG9 | inhibition, % at 6.7 µM | TR-FRET gp120-PG9 antibody binding | AID 624416 | 360,000 tested, 0.43% active; in the data active = inhibition above about 8.5%
NR1D1 modulator = modulators of human Rev-erb alpha DNA binding; Rev-erbα–FITC-DNA binding, fluorescence polarization, 90 min; AID 1259318; 370,000 tested, 0.79% active; activity, % at 10 µM; P20393;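 active = activity above about 14%, limit read from the data; passing the limit was not always enough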;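 also: 0% = DMSO wells with 35 nM protein and 100% = DMSO wells with 750 nM protein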
NR2E3 ag-2 = agonists of human NR2E3 nuclear receptor; CHO-S Gal4-NCOR/VP16-NR2E3 two-hybrid, luciferase; AID 602229; inhibition of corepressor binding, % at 3.98 µM; 360,000 tested, 0.35% active;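 active = inhibition above the mean of all tested compounds plus 3 SD, cut at about 70% in these data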;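 also: 0% = DMSO with NR2E3 transfected cells and 100% = cells lacking NR2E3 construct; higher means lower luciferase signal from less NR2E3 corepressor binding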
PG9 binder conf = PG9 antibody binding, confirmed; shares compounds with PG9 binder; TR-FRET PG9 antibody binding, biochemical; inhibition, % at 6.7 µM; 1,500 tested, 90% active; AID 651571; in the data active = inhibition above about 9%
PGV04 Ab binding = counter-screen for PG9 binders: binding control antibody PGV04; shares compounds with PG9 binder; TR-FRET PGV04 antibody-gp120 binding, biochemical; inhibition, % at 6.7 µM; 1,500 tested, 95% active; AID 651604; in the data active = inhibition above about 9.5%
PG9 binder DR = PG9 antibody binding, dose response; shares compounds with PG9 binder; IC50, µM; AID 651848; 95 tested, under 10 active; TR-FRET PG9 antibody-gp120 binding inhibition; in the data active = IC50 below about 10 µM
PGV04 binding DR = counter-screen for PG9 binders: binding to control antibody PGV04 | shares compounds with PG9 binder | TR-FRET binding to control antibody PGV04 | IC50, µM | 95 tested, 20% active
PG126 binding DR = counter-screen for PG9 binders: binding to control antibody PG126. 95 tested, 20% active. IC50, µM. shares compounds with PG9 binder. TR-FRET binding to antibody PG126, counterscreen
* hit, by the source's call. Rule as the data show it, unless noted: active = IC50 below about 9 µM; inactive = the rest.

For COC(=O)[C@]12C[C@H](CC(=O)N3CCN(C(=O)c4ccco4)CC3)C(=O)N(CCc3ccc(OC)c(OC)c3)C1=C[C@H](C(C)C)O[C@@H]2C1CC1 the results were NR1D1 modulator -7.
CCCOc1ccc(C2C(C(=O)c3ccc(C)o3)=C(O)C(=O)N2Cc2ccco2)cc1 (stereo not given) was read as NR2E3 ag-1 13, PG9 binder 14*, NR1D1 modulator -1, NR2E3 ag-2 -4, PG9 binder conf 16* and PGV04 Ab binding 21*.
`Cc1ccc(S(=O)(=O)N(C)Cc2cc3cc(C)ccc3[nH]c2=O)cc1` gave NR2E3 ag-1 3, PG9 binder 17*, NR1D1 modulator 9, NR2E3 ag-2 -6, PG9 binder conf 28* and PGV04 Ab binding 44*.
Screening CCOc1ccc(C2C(C(=O)c3ccc(C)o3)=C(O)C(=O)N2Cc2cccnc2)cc1 (stereo not given) returned NR2E3 ag-1 14, PG9 binder 23*, NR1D1 modulator -2, NR2E3 ag-2 16, PG9 binder conf 35* and PGV04 Ab binding 41*.
For Cc1cccc(CC2S/C(=N/c3cccc(C)n3)NC2=O)c1 (stereo not given) the results were NR2E3 ag-1 -3, PG9 binder 13*, NR1D1 modulator 16, NR2E3 ag-2 16, PG9 binder conf 18* and PGV04 Ab binding 24*.
Screening COc1ccc2cc(CN(CC3CCCO3)S(=O)(=O)c3ccccc3)c(=O)[nH]c2c1 (stereo not given) returned NR2E3 ag-1 2, PG9 binder -2, NR1D1 modulator -5 and NR2E3 ag-2 -58.
Screening COC(=O)c1c(NC(=S)Nc2ccc(C(=O)N3CCOCC3)cc2)sc2c1CCC2 returned NR2E3 ag-1 0, PG9 binder 10*, NR1D1 modulator 5, NR2E3 ag-2 21, PG9 binder conf 5 and PGV04 Ab binding 6.
`CCCC/C=C1/[C@H](c2ccc(Cl)cc2)N(Cc2ccc3c(c2)OCO3)C2=N[C@H](c3ccccc3)CC(=O)N21` gave NR1D1 modulator -2.
Screening O=C(Cn1nnc2c(cnn2-c2ccc(F)cc2)c1=O)Nc1ccccc1C(F)(F)F returned NR2E3 ag-1 2, PG9 binder 11*, NR1D1 modulator 17, NR2E3 ag-2 -3, PG9 binder conf 14* and PGV04 Ab binding 20*.
`COc1ccc(CCN(C)c2ccc(S(=O)(=O)N3CCCC3)cc2[N+](=O)[O-])cc1OC` gave NR2E3 ag-1 -1, PG9 binder -1, NR1D1 modulator 4 and NR2E3 ag-2 0.
COc1cccc2cc(C(=O)Nc3cccnc3N3CCOCC3)c(=O)oc12 was read as NR2E3 ag-1 -3, PG9 binder 9.7*, NR1D1 modulator -5, NR2E3 ag-2 25, PG9 binder conf 4 and PGV04 Ab binding 7.
`COc1cc(/C=C/C(=O)OCC(=O)NCCc2ccccc2)cc(OC)c1OC` gave NR2E3 ag-1 0, PG9 binder 0, NR1D1 modulator -1 and NR2E3 ag-2 -8.
COc1cccc2cc(C(=O)C3=C(O)C(=O)N(CCN(C)C)C3c3ccc(F)cc3)oc12 (stereo not given) was read as NR2E3 ag-1 9, PG9 binder 21*, NR1D1 modulator 1, NR2E3 ag-2 -13, PG9 binder conf 31* and PGV04 Ab binding 41*.
Screening COC(=O)c1cc2sc(Cl)cc2n1CC(=O)NCCC(C)C returned NR2E3 ag-1 -1, PG9 binder 11*, NR1D1 modulator 14, NR2E3 ag-2 -9, PG9 binder conf 20* and PGV04 Ab binding 24*.
COC(=O)c1cc(-c2cccc([N+](=O)[O-])c2)c2c(=O)[nH]c(=O)n(C)c2n1 was read as NR2E3 ag-1 2, PG9 binder -2, NR1D1 modulator -3 and NR2E3 ag-2 22.
`CC1CCN(C(=O)Cn2cnc3c(cnn3C(C)(C)C)c2=O)CC1` gave NR2E3 ag-1 -3, PG9 binder 11*, NR1D1 modulator -1, NR2E3 ag-2 -88, PG9 binder conf 8 and PGV04 Ab binding 10*.
Cc1c(/C(O)=C2/C(=O)C(=O)N(Cc3cccnc3)C2c2cccs2)cnn1-c1ccccc1 (stereo not given) was read as NR2E3 ag-1 11, PG9 binder 5, NR1D1 modulator 7 and NR2E3 ag-2 25.
Screening CCc1nnc2sc(-c3cc(-c4ccccc4)nc4ccccc34)nn12 returned NR2E3 ag-1 2, PG9 binder 8.6*, NR1D1 modulator 13, NR2E3 ag-2 7, PG9 binder conf 7 and PGV04 Ab binding 10*.
CC(=O)c1cc(-c2ccccc2)n(CC(=O)NCc2cccs2)c1C was read as NR2E3 ag-1 -3, PG9 binder 12*, NR1D1 modulator 14, NR2E3 ag-2 5, PG9 binder conf 14* and PGV04 Ab binding 22*.
Screening C=CCN1[C@H](C)COc2cccc(F)c2S1(=O)=O returned NR1D1 modulator -6.
Screening COCCCN1C(=O)[C@H](CC(=O)NCCCCc2ccccc2)[C@]2(C(=O)OC)CCCCC=C12 returned NR1D1 modulator -11.
`CCCc1nc(SCC(=O)Nc2nccs2)c2ccccc2n1` gave NR2E3 ag-1 4, PG9 binder 7, NR1D1 modulator -5 and NR2E3 ag-2 5.
`CN(C(=O)c1sc2nc(N3CCOCC3)c3c(c2c1N)CCCC3)c1ccccc1` gave NR2E3 ag-1 7, PG9 binder 2, NR1D1 modulator 0 and NR2E3 ag-2 -2.
O=C(Nc1nc(-c2ccccc2)nc2ccccc12)c1ccc(F)cc1 was read as NR2E3 ag-1 4, PG9 binder 11*, NR1D1 modulator 2, NR2E3 ag-2 1, PG9 binder conf 16* and PGV04 Ab binding 27*.
COC(=O)c1ccc(CNC(=O)COC(=O)c2ccc(N(C)C)cc2)cc1 was read as NR2E3 ag-1 -5, PG9 binder 26*, NR1D1 modulator 13, NR2E3 ag-2 -12, PG9 binder conf 24* and PGV04 Ab binding 39*.
Screening Cc1nc2cc(C(=O)N3CCN(C(=O)C(Cl)Cl)CC3)ccc2n1C1CCCC1 returned NR1D1 modulator 3.
Screening COc1ccc(-c2cc(=O)c3c(O)cc(O[C@@H]4O[C@H](CO[C@H]5O[C@H](C)[C@@H](O)[C@H](O)[C@@H]5O)[C@@H](O)[C@H](O)[C@H]4O)cc3o2)cc1O returned NR1D1 modulator 4.
